According to ChEMBL document CHEMBL4400535, “Experience-based discovery (EBD) of aryl hydrazines as new scaffolds for the development of LSD1/KDM1A inhibitors” (Eur J Med Chem, 2019):
One block for each compound: values may come before it. Active and inactive are the calls of the source. The rule behind the calls is not given here.

Tests used:
[1] = biological target: T1, Lysine-specific histone demethylase 1A (Homo sapiens, UniProt O60341); assay: Binding affinity to LSD1 in human A549 cells assessed as thermal stability by measuring temperature at 10 uM after 1 hr by thermal shift assay; type: cell-based
Summary of the method: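 CETSA: A549 cells (5 × 10⁵ per sample) were exposed 1 h to 10 µM compound or DMSO, washed in PBS, and resuspended in PBS with protease inhibitor. Samples were heated 3 min at the indicated temperatures (e.g. 46, 49, 52 °C), then freeze-thawed three times in liquid nitrogen. Soluble LSD1 was measured by western blot with a GAPDH control; three independent experiments.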

[2] = biological target: T1, Lysine-specific histone demethylase 1A; assay: Inhibition of LSD1 in human A549 cells assessed as accumulation of H3K9me2 after 96 hrs by Western blot analysis; type: cell-based
Summary of the method: (§1)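 A549 cells were treated with 0, 1 and 6 µM for 96 h, then lysed in RIPA buffer (50 mM Tris-HCl pH 7.5) with protease inhibitors. Lysates went through SDS-PAGE, PVDF transfer and probing for the histone mark, with ECL detection. Bands were quantified against total H3. Run at least three times; mean ± SD.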

[3] = biological target: T1, Lysine-specific histone demethylase 1A; assay: Inhibition of LSD1 in human A549 cells assessed as accumulation of H3K9me1 up to 6 uM after 96 hrs by Western blot analysis; type: cell-based
Summary of the method: (§2)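 A549 cells exposed to 0, 1 or 6 µM for 96 h, lysed in RIPA buffer (pH 7.5) with protease inhibitors. Lysates (40 µg/lane) resolved by 10% or 12% SDS-PAGE and immunoblotted for H3K4me1/2 and H3K9me1/2. ECL read-out, quantified against total histone H3 loading control. At least three experiments, mean ± SD.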

[4] = biological target: T1, Lysine-specific histone demethylase 1A; assay: Inhibition of LSD1 in human A549 cells assessed as accumulation of H3K9me1 after 96 hrs by Western blot analysis; type: cell-based; summary of the method: as §1
[5] = biological target: T1, Lysine-specific histone demethylase 1A; assay: Inhibition of LSD1 in human A549 cells assessed as accumulation of H3K4me2 after 96 hrs by Western blot analysis; type: cell-based; summary of the method: as §1
[6] = biological target: T1, Lysine-specific histone demethylase 1A; assay: Inhibition of LSD1 in human A549 cells assessed as accumulation of H3K4me1 after 96 hrs by Western blot analysis; type: cell-based; summary of the method: as §1
[7] = biological target: T1, Lysine-specific histone demethylase 1A; assay: Inhibition of recombinant LSD1 (unknown origin) using H3K4me2 as substrate by fluorescence assay
[8] = biological target: T1, Lysine-specific histone demethylase 1A; assay: Inhibition of LSD1 in human A549 cells assessed as accumulation of H3K4me1 up to 6 uM after 96 hrs by Western blot analysis; type: cell-based; summary of the method: as §2
[9] = system: A549; assay: Effect on LSD1 expression in human A549 cells up to 6 uM after 96 hrs by Western blot analysis; type: functional, cell-based
Summary of the method: (§3)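 A549 cells treated with 0, 1 or 6 µM for 96 h, harvested with trypsin and lysed in RIPA buffer (pH 7.5) with protease inhibitors. 40 lg protein/lane on SDS-PAGE, transferred to PVDF, probed overnight with specific primary antibodies. ECL detection, quantified against GAPDH loading control. At least three experiments, mean ± SD.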

[10] = system: A549; assay: Down regulation of N-cadherin levels in human A549 cells up to 6 uM after 96 hrs by Western blot analysis; type: functional, cell-based; summary of the method: as §3
[11] = biological target: T1, Lysine-specific histone demethylase 1A; assay: Inhibition of LSD1 in human A549 cells assessed as accumulation of H3K4me2 up to 6 uM after 96 hrs by Western blot analysis; type: cell-based; summary of the method: as §2
[12] = system: A549; assay: Up regulation of E-cadherin levels in human A549 cells up to 6 uM after 96 hrs by Western blot analysis; type: functional, cell-based; summary of the method: as §3
[13] = system: A549; assay: Down regulation of slug levels in human A549 cells up to 6 uM after 96 hrs by Western blot analysis; type: functional, cell-based; summary of the method: as §3
[14] = system: A549; assay: Down regulation of snail levels in human A549 cells up to 6 uM after 96 hrs by Western blot analysis; type: functional, cell-based; summary of the method: as §3
[15] = biological target: T1, Lysine-specific histone demethylase 1A; assay: Inhibition of LSD1 in human A549 cells assessed as accumulation of H3K9me2 up to 6 uM after 96 hrs by Western blot analysis; type: cell-based; summary of the method: as §2
[16] = system: A549; assay: Up regulation of claudin-1 levels in human A549 cells up to 6 uM after 96 hrs by Western blot analysis; type: functional, cell-based; summary of the method: as §3
[17] = system: A549; assay: Antimigratory activity against human A549 cells at 6 uM after 48 hrs by wound healing assay; type: functional, cell-based
Summary of the method: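 Scratch wound assay in A549 monolayers: cells seeded at 1 × 10⁴ per well, incubated 24 h, then scratched with a pipette tip. Cultured 48 h in fresh medium with 1% FBS and varying compound concentrations, then photographed under an inverted microscope. At least three independent experiments, mean ± SD.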

[18] = biological target: T1, Lysine-specific histone demethylase 1A; conditions: 1.6 uM
[19] = biological target: T2, MAO-A (Homo sapiens, UniProt P21397); assay: Inhibition of MAO-A (unknown origin) at 1 uM relative to control
T2 sequence (P21397 whole entry): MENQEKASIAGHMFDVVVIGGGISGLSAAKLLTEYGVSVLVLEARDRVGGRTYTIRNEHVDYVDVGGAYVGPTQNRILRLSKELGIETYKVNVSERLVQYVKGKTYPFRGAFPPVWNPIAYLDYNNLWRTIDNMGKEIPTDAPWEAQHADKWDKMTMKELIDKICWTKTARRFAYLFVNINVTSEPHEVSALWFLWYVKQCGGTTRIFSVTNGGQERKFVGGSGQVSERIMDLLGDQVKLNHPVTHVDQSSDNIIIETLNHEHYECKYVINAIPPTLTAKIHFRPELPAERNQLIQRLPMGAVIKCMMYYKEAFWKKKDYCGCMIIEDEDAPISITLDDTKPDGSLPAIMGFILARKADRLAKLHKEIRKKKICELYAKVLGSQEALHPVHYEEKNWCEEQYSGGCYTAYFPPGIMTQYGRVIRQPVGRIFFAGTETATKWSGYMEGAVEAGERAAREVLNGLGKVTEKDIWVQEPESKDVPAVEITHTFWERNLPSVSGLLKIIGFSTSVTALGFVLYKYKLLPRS

[20] = biological target: T1, Lysine-specific histone demethylase 1A; assay: Reversible inhibition of recombinant LSD1 (unknown origin) assessed as recovery of enzyme activity at 40 uM measured 1 hr after 80-fold dilution
Summary of the method: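 Dilution assay: 2.5 µg recombinant LSD1 was preincubated 1 h at 25 °C with 40 µM compound, 1.6 µM GSK2879552 or DMSO. Aliquots were then diluted 80-fold into HRP-coupled assay solution with substrate and compared with undiluted mixtures to assess recovery of LSD1 activity.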

[21] = biological target: T3, MAO-B (Homo sapiens, UniProt P27338); assay: Inhibition of MAO-B (unknown origin) at 1 uM relative to control
T3 sequence (P27338 whole entry): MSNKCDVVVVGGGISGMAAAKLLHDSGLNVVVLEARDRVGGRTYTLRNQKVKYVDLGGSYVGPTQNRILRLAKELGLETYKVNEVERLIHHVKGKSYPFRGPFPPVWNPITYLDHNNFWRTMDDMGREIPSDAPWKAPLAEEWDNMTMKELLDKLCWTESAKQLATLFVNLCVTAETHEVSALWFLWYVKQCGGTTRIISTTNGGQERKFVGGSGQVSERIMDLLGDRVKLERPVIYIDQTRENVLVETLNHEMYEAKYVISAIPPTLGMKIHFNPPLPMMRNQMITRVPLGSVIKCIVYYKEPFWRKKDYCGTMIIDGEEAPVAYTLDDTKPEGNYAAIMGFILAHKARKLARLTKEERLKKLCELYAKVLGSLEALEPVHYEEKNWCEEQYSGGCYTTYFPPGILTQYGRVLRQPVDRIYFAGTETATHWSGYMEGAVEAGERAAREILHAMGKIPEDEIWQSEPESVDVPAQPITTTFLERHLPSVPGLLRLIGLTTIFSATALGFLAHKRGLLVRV

[22] = system: A549; assay: Antimigratory activity against human A549 cells after 48 hrs by wound healing assay; type: functional, cell-based
Summary of the method: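 Scratch assay: cells seeded at 1 × 10⁴ per well and grown 24 h, then the monolayer was scratched with a pipette tip. Cells were then cultured 48 h in fresh medium with 1% FBS and graded compound concentrations. Wound closure was photographed under an inverted microscope. Run at least three times; mean ± SD.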

[23] = system: GES1; assay: Cytotoxicity against human GES-1 cells assessed as decrease in cell viability after 96 hrs by MTT assay; type: cell-based; conditions: GES1, 96 h
Summary of the method: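 GES-1 cells were grown in RPMI-1640 with 10% FBS at 37 °C and 5% CO₂. They were seeded at 3 × 10³ per well, left overnight, then given graded concentrations for 4 days (0.1% DMSO vehicle). MTT was added for 4 h at 37 °C, formazan dissolved in DMSO, and A570 read. Viability = (At/As) × 100% against solvent control.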

[24] = biological target: T2, MAO-A; assay: Inhibition of MAO-A (unknown origin) at 10 uM relative to control
[25] = biological target: T3, MAO-B; assay: Inhibition of MAO-B (unknown origin) at 10 uM relative to control
[26] = biological target: T1, Lysine-specific histone demethylase 1A; assay: Competitive inhibition of recombinant LSD1 (unknown origin) up to 1.25 uM using H3K4me2 as substrate in presence of FAD by Lineweaver-Burk plot analysis
[27] = biological target: T1, Lysine-specific histone demethylase 1A; assay: Inhibition of H3K4me2 binding to LSD1 in human A549 cells up to 6 uM after 96 hrs by immunoprecipitation assay; type: cell-based
Summary of the method: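 Co-IP: A549 cells were treated with 0 or 6 µM for 96 h, trypsinised, and lysed in IP lysis/wash buffer with protease inhibitors. LSD1 antibody was used as bait, and H3K4me2 bound to LSD1 was detected. Total cell lysate was blotted alongside with a GAPDH loading control.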

- Activity [1]: inactive
- inhibition [2]: inactive
- inhibition [3]: inactive
- inhibition [4]: inactive
- inhibition [5]: inactive
- inhibition [6]: inactive
- IC50 [7]: > 50 µM
Structure (SMILES): Cc1cc(NN)n2ncnc2n1

Structure (SMILES): c1ccc([C@@H]2C[C@H]2NC2CCNCC2)cc1 (racemic)
- inhibition [8]: Active
- Activity [9]: inactive
- Activity [10]: Active
- inhibition [2]: Dose-dependent effect
- inhibition [11]: Active
- inhibition [3]: inactive
- inhibition [5]: Dose-dependent effect
- Activity [12]: Active
- Activity [13]: Active
- inhibition [6]: Dose-dependent effect
- Activity [14]: Active
- inhibition [15]: Active
- Activity [16]: Active
- inhibition [17]: Active

Structure (SMILES): C/C(=N\NC(=O)c1cccc(S(=O)(=O)N2CCOCC2)c1)c1cc(Cl)ccc1O
- IC50 [7]: 0.0243 µM

- IC50 [7]: > 50 µM
Structure (SMILES): Cc1cc(NN)n2nc(SCc3cccc4ccccc34)nc2n1

- IC50 [7]: > 50 µM
Structure (SMILES): Cc1cc(NCCN)n2nc(SCc3ccccc3)nc2n1

- IC50 [7]: > 50 µM
Structure (SMILES): Cc1cc(N2CCCC(N)C2)n2nc(SCc3ccccc3)nc2n1 (stereo not drawn)

- inhibition [18]: Active
Structure (SMILES): O=C(O)c1ccc(CN2CCC(CN[C@@H]3C[C@H]3c3ccccc3)CC2)cc1

- IC50 [7]: > 50 µM
Structure (SMILES): Cc1cc(N(C)CCN(C)C)n2nc(SCc3ccccc3)nc2n1

- IC50 [7]: > 50 µM
Structure (SMILES): Cc1cc(N)n2nc(SCc3ccccc3)nc2n1

- IC50 [7]: > 50 µM
Structure (SMILES): CNCCN(C)c1cc(C)nc2nc(SCc3ccccc3)nn12

- inhibition at 1 µM [19]: 21%
- inhibition [20]: Active
- inhibition at 1 µM [21]: 15%
- T [1]: 52 °C
- inhibition [2]: Dose-dependent effect
- inhibition at 10 µM [24]: 36%
- inhibition [4]: Dose-dependent effect
- inhibition [5]: Dose-dependent effect
- inhibition at 10 µM [25]: 43%
- inhibition [26]: Active
- inhibition [6]: Dose-dependent effect
- IC50 [7]: 0.882 µM
- inhibition [27]: Active
Structure (SMILES): Cc1cc(NN)n2nc(SCc3ccccc3)nc2n1
- Activity [9]: inactive
- Activity [10]: Active
- Activity [22]: Dose-dependent effect
- IC50 [23]: > 50 µM
- Activity [12]: Active
- Activity [13]: Active
- Activity [14]: Active
- Activity [16]: Active

- IC50 [7]: > 50 µM
Structure (SMILES): Cc1cc(N2CCCC(NC(=O)OC(C)(C)C)C2)n2nc(SCc3ccccc3)nc2n1 (stereo not drawn)

- IC50 [7]: > 50 µM
Structure (SMILES): NNc1cc(-c2ccccc2)nc2nc(SCc3ccccc3)nn12

- IC50 [7]: > 50 µM
Structure (SMILES): Cc1cc(NCCOCCOCCN)n2nc(SCc3ccccc3)nc2n1
